Assay [1] concerns Escherichia coli. Description: Antibacterial activity against Escherichia coli ATCC 25922 assessed as bacterial growth inhibition at 32 ug/ml measured after 18 hrs by resazurine dye based assay. The conditions noted are these: dose 32.0 µg/ml. The format is functional, organism-based. The procedure, abridged: (§1)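 Screened through CO-ADD at 32 µg/mL against a panel of five bacteria and two fungi. Run in duplicate (n=2) on different plates. Activity was called when inhibition exceeded 80% with a Z-score above 2.5 in either replicate.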
For orientation: Alamar Blue is a resazurin reagent that responds to reducing activity.

Assay [2] concerns Cryptococcus neoformans. Description: Antifungal activity against Cryptococcus neoformans var. grubii H99 ATCC 208821 assessed as fungal growth inhibition at 32 ug/ml measured after 3 days by resazurine dye based assay. To be noted: dose 32.0 µg/ml, time 3.0 day. Type of assay: functional, organism-based. The procedure, abridged:
as §1

In assay [3] the test system is Staphylococcus aureus. Description: Antibacterial activity against Staphylococcus aureus MRSA ATCC 43300 assessed as bacterial growth inhibition at 32 ug/ml measured after 18 hrs by resazurine dye based assay relative to control. The format is functional. The procedure, abridged: as §1
Assay [4] relates to Haemonchus contortus. Description: Anthelmintic activity against third stage larvae of Haemonchus contortus assessed as inhibition of xL3 larval motility at 20 uM measured after 72 hrs. The format is functional, organism-based. The gist of the method: (§2)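 Exsheathed third-stage larvae (xL3s) of Haemonchus contortus, screened at 20 µM in 96-well plates holding 300 xL3s per well; testing was done at the University of Melbourne.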

Assay [5] deals with Haemonchus contortus. Description: Anthelmintic activity against third stage larvae of Haemonchus contortus assessed as inhibition of larval development at 20 uM measured after 7 days by microscopic analysis. Type of assay: functional, organism-based. To be noted: time 7.0 day. The gist of the method:
as §2

Assay [6] deals with Candida albicans. Description: Antifungal activity against Candida albicans ATCC 90028 assessed as fungal growth inhibition at 32 ug/ml measured after 3 days by resazurine dye based assay relative to control. The format is functional. To be noted: ATCC 90028, 72 h, time 3 day. The gist of the method: as §1

By inhibition is commonly meant the percentage by which the read-out fell short of the control.

Structures are written as SMILES. Active and inactive are the calls of the source. No cut-off for these calls is given here.

Consider `COc1cc2ccc(=O)c3ccc4c5ccccc5oc1c4c23`, for which the result in assay [1] and in assay [2] was inactive. Also, the inhibition at 32 µg/mL in assay [3] worked out at 58.4%.
Regarding `O=C1OC(C(=O)O)c2cc(O)c(O[C@H]3O[C@@H](CO)[C@H](O)[C@@H](O)[C@@H]3O)c3c(-c4ccccc4)ccc1c23` (mixture of isomers), the result in assay [1] and in assay [2] was inactive.
As to `O=C1C(O)=Cc2ccc(O[C@@H]3O[C@H](CO)[C@@H](O)[C@H](O)[C@H]3O)c3cc(-c4ccccc4O)cc1c23`, the result in assay [1], in assay [2], in assay [4] and in assay [5] was inactive.
As for `O=C1C=Cc2cc(O[C@@H]3O[C@H](CO)[C@@H](O)[C@H](O)[C@H]3O)cc3c(-c4ccc(O)cc4)ccc1c23`, the result in assay [1], in assay [2], in assay [4] and in assay [5] was inactive. For the same molecule, the inhibition at 32 µg/mL in assay [6] was 29.6%.
Take `O=C1C(O)=Cc2cc(O[C@@H]3O[C@H](CO[C@@H]4O[C@H](CO)[C@@H](O)[C@H](O)[C@H]4O)[C@@H](O)[C@H](O)[C@H]3O)cc3c(-c4ccc(O)c(O)c4)ccc1c23`: the outcome in assay [1], in assay [2], in assay [4] and in assay [5] was inactive.
Turning to `COc1cc2ccc(=O)c3cc(O[C@@H]4O[C@H](CO)[C@@H](O)[C@H](O)[C@H]4O)c4c5ccccc5oc1c4c23`, the result in assay [1] and in assay [2] was inactive. Also, the inhibition at 32 µg/mL in assay [3] amounted to 8.1%.
As for `COC(=O)c1ccc(-c2ccccc2)c2c1C(=O)C=C(OC)C2=O`, the outcome in assay [1] and in assay [2] was inactive.
Take `O=c1c(O[C@@H]2O[C@H](CO[C@@H]3O[C@H](CO)[C@@H](O)[C@H](O)[C@H]3O)[C@@H](O)[C@H](O)[C@H]2O)c(-c2ccc(O)c(O)c2)oc2cc(O)cc(O)c12`: the outcome in assay [1] and in assay [2] was inactive.
With `O=C1OC(O)c2cc(O)c(O[C@@H]3O[C@H](CO)[C@@H](O)[C@H](O)[C@H]3O)c3c(-c4ccccc4)ccc1c23` (mixture of isomers), the result in assay [1], in assay [2], in assay [4] and in assay [5] was inactive.
Turning to `COC1=Cc2cc(OC)c(O[C@@H]3O[C@H](CO)[C@@H](O)[C@H](O)[C@H]3O[C@@H]3O[C@H](COC(=O)/C=C/c4ccc(O)c(O)c4)[C@@H](O)[C@H](O)[C@H]3O)c3c(-c4ccccc4)ccc(c23)C1=O`, the outcome in assay [1], in assay [2], in assay [4] and in assay [5] was inactive.
Regarding `O=C1OCc2cc(O)c(O[C@@H]3O[C@H](CO)[C@@H](O)[C@H](O)[C@H]3O)c3c(-c4ccccc4)ccc1c23`, the result in assay [1], in assay [2], in assay [4] and in assay [5] was inactive.
As to `O=C1C=Cc2cc(O)c(O[C@@H]3O[C@H](CO)[C@@H](O)[C@H](O)[C@H]3O)c3cc(-c4ccccc4O)cc1c23`, the result in assay [1], in assay [2], in assay [4] and in assay [5] was inactive. The inhibition at 32 µg/mL in assay [6] turned out to be 38.7%.
As for `CC(=O)OC[C@@H]1O[C@H](Oc2c(OC(C)=O)cc3c4c(ccc(-c5ccccc5)c24)C(=O)OC3)[C@@H](OC(C)=O)[C@H](OC(C)=O)[C@H]1OC(C)=O`, the outcome in assay [1] and in assay [2] was inactive.
With `O=c1c(O[C@@H]2O[C@H](CO)[C@@H](O)[C@H](O)[C@H]2O)c(-c2ccc(O)c(O)c2)oc2cc(O)cc(O)c12`, the outcome in assay [1] and in assay [2] was inactive.

The values above are taken from ChEMBL document CHEMBL4840361, “Phytochemical Profiling and Biological Testing of the Constituents of the Australian Plant Haemodorum brevisepalum” (2021).
